27 compounds from ChEMBL document CHEMBL1130341, “Novel indole-2-carboxamide and cycloalkeno[1,2-b]indole derivatives. Structure-activity relationships for high inhibition of human LDL peroxidation” (J Med Chem, 1997) can be followed below.

A short description of assay [1]: Activity ratio versus Probucol in lipid peroxidation. It counts as functional. The method in brief: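 LDL isolated by ultracentrifugation from pooled plasma of healthy normolipidemic human donors. Compounds were added in DMSO just before copper-induced oxidation (3 h, 24 °C). Ten concentrations from 10^-7 to 10^-3 M were tested in duplicate. Read-out was TBARS inhibition (Yagi method), and IC50 came from linear regression. Activity was expressed as a ratio versus probucol to correct for LDL batch variation.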

Assay [2] can be described thus: Tested for inhibition of copper induced lipid peroxidation in human low density lipoproteins (LDL). It counts as functional. An outline of the steps:
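LDL isolated by ultracentrifugation from pooled plasma of healthy normolipidemic human donors. Oxidation driven by copper for 3 h at 24 °C. Compounds in DMSO added just before oxidation, at 10 concentrations from 10^-7 to 10^-3 M, in duplicate. TBARS measured by the Yagi method. IC50 by linear regression; also given as an activity ratio versus probucol.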

Another assay is filed under the species Bos taurus. The assay is described as follows: Inhibitory concentration against protection of bovine endothelial cells against cytotoxicity of oxidised LDL. In kind it is functional. As to conditions: Endothelial cell. An outline of the steps:
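Cells kept 48 h in the presence of oxidized LDL, washed twice with PBS. Viability read by MTT (250 µg mL^-1 in phenol red-free RPMI, 2 h, 37 °C), solubilized in DMSO, OD 540 nm, expressed as % of cells grown without oxidized LDL. Six concentrations, five assays each; IC50 by linear regression.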

The next assay is filed under the species Rattus norvegicus. The assay is described as follows: Inhibitory concentration against KCL-induced rat thoracic contraction. It counts as functional. An outline of the steps:
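Isolated rat aorta contracted with hyperpotassic solution (KCl 60 mM). Inhibition of contraction measured at eight concentrations, 10^-8 to 3 × 10^-5 M, each in duplicate, on two separate preparations. IC50 obtained from the concentration-response curve by linear regression. Flunarizine as reference.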

A further assay deals with Endothelial cell. Nature of the assay: Inhibitory concentration against 15-lipoxygenase, by inhibiting 15-HETE production by human umbilical vein endothelial cells (HUVEC) stimulated by calcium ionophore A 23187 at concentration of 10e-5 M. It counts as cell-based. The method in brief: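 HUVEC (isolated) preincubated 15 min at 37 °C with compound at 10^-5 M in DMSO, in triplicate; stimulated with calcium ionophore A 23187 (5 × 10^-6 M in DMSO).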

A value given as a limit tells only on which side of the number the result lay.

With `COc1cccc(N(C)C(=O)c2cc3cc(OC)ccc3n2C)c1`, in assay [1], the Ratio was 0.01. The IC50 in assay [2] turned out to be 200 µM.

Turning to `CN(C(=O)c1cc2cc(O)ccc2n1C)c1ccccc1`, in assay [1], the Ratio was determined as 10. For the same compound, the IC50 in assay [2] came to 0.2 µM.

For `COc1ccc2[nH]c3c(c2c1)CCCC3`, in assay [1], the Ratio was 3. The compound also had an IC50 in assay [2] of 1 µM.

For the compound `CN(C(=O)c1cc2cc(O)ccc2n1C)c1cccc(Cl)c1`, the Ratio in assay [1] is more than 20. This compound also came in with an IC50 in assay [2] of less than 0.1 µM.

With `COc1ccc2c(c1)cc(C(=O)N(C)c1ccccc1)n2C`, in assay [1], the Ratio was found to be 0.02. The compound also showed an IC50 in assay [2] of 90 µM.

Consider `CCCCCCCCN(C(=O)c1cc2cc(O)ccc2[nH]1)c1ccccc1`, for which the Ratio in assay [1] stood at 0.3. The compound also gave an IC50 in assay [2] of 10 µM.

Turning to `Cn1c(C(=O)Nc2cccc(Cl)c2)cc2cc(O)ccc21`, in assay [1], the Ratio came out at 0.8. Further, in assay [2], the 50% inhibitory concentration (IC50) was found to be 1 µM.

With `CCCCCCN(C(=O)c1cc2cc(O)ccc2n1C)c1ccccc1`, in assay [1], the Ratio came out at 5. In assay [2], the IC50 was 0.2 µM.

On to `COc1cc(NC(=O)c2cc3cc(O)ccc3[nH]2)cc(OC)c1OC`, for which the Ratio in assay [1] turned out to be 3.8. In assay [2], this compound displayed an IC50 of 0.8 µM.

As for `CN(C(=O)c1cc2cc(O)ccc2n1C)c1cccc(Br)c1`, the Ratio in assay [1] worked out at 2.5. Further, the IC50 in assay [2] is 0.8 µM.

For `CCCCN(C(=O)c1cc2cc(O)ccc2n1C)c1ccccc1`, the Ratio in assay [1] stood at 3. Moreover, 1 µM corresponded to half-maximal inhibition in assay [2] (IC50).

Turning to `CCSc1ccc2c(c1)c1c(n2C)CCCC1`, the Ratio in assay [1] worked out at 0.1. In assay [2], this compound yielded an IC50 of 20 µM.

For the compound `CCCCCCCCN(C(=O)c1cc2cc(SCC)ccc2[nH]1)c1ccccc1`, in assay [1], the Ratio was 0.03. The IC50 in assay [2] was 100 µM.

Consider `Cn1c2c(c3cc(O)ccc31)CCCCCC2`, for which the Ratio in assay [1] was 10. In assay [2], the IC50 was found to be 0.1 µM.

As for `CCCCCCN(C(=O)c1cc2cc(O)ccc2[nH]1)c1ccccc1`, the Ratio in assay [1] was 10. Further, the IC50 in assay [2] turned out to be 0.1 µM.

For the compound `O=C(Nc1ccccc1)c1cc2cc(O)ccc2[nH]1`, the Ratio in assay [1] was 3. This compound also had an IC50 in assay [2] of 1 µM.

In the case of `COc1ccc(CN2CCN(C(=O)c3cc4cc(O)ccc4[nH]3)CC2)c(OC)c1OC`, the Ratio in assay [1] was found to be 1. Besides, the IC50 in assay [2] was 5 µM.

For `Cn1c2c(c3cc(O)ccc31)CCCC2`, in assay [1], the Ratio was found to be 3. Moreover, half-maximal inhibition in assay [2] (IC50) required 0.6 µM.

In the case of `CN(C(=O)c1cc2cc(O)ccc2n1C)c1cccc(C(F)(F)F)c1`, the Ratio in assay [1] was 0.5. The compound further came in with an IC50 in assay [2] of 1 µM.

For the compound `Cn1c(C(=O)N2CCN(C(c3ccc(F)cc3)c3ccc(F)cc3)CC2)cc2cc(O)ccc21`, in assay [1], the Ratio turned out to be 5. Also, the IC50 in the assay filed under Bos taurus is 0.14 µM; in assay [2], 0.6 µM; in the assay filed under Rattus norvegicus, 1.5 µM.

`Cn1c2c(c3cc(O)ccc31)CCCCC2`: in the assay on Endothelial cell, the inhibition was found to be 62%. The compound also registered an IC50 in assay [2] of 0.1 µM.

For `Oc1ccc2[nH]c3c(c2c1)CCCCCC3`, in assay [1], the Ratio was 2. The midpoint of inhibition in assay [2], the IC50, lay at 0.5 µM.

With `COc1ccc2[nH]c(C(=O)Nc3ccccc3)cc2c1`, the Ratio in assay [1] was determined as 2.2. In assay [2], this compound registered an IC50 of 0.9 µM.

Take `CN(C(=O)c1cc2cc(O)ccc2[nH]1)c1ccccc1`: the Ratio in assay [1] was 1. Further, half-maximal inhibition in assay [2] (IC50) required 1 µM.

`CC(C)(Sc1cc(C(C)(C)C)c(O)c(C(C)(C)C)c1)Sc1cc(C(C)(C)C)c(O)c(C(C)(C)C)c1` [PROBUCOL] showed an IC50 in assay [2] of 5 µM.

Regarding `COc1ccc2[nH]c(C(=O)N(C)c3ccccc3)cc2c1`, the Ratio in assay [1] was less than 0.001. Moreover, the IC50 in assay [2] was more than 1000 µM.

For `Cn1c(C(=O)Nc2ccccc2)cc2cc(O)ccc21`, the Ratio in assay [1] is 0.3. Further, in assay [2], the IC50 is 0.9 µM.

What is called IC50 is the concentration that gives 50% inhibition. Higher therefore signals weaker potency in that assay. As a reminder, the inhibition is the change of the read-out against control, counted positive when it falls.
